In ChEMBL document CHEMBL1149846, “The role of lipophilicity in determining binding affinity and functional activity for 5-HT2A receptor ligands” (Bioorg Med Chem, 2008):
pKi: −log10 of the molar value.

Columns and labels:
[1] = biological target: 5-hydroxytryptamine receptor 2A (Rattus norvegicus) (UniProt P14842); test: Antagonist activity at Sprague-Dawley rat 5HT2A receptor by drug discrimination assay; type: functional; conditions: filed as antagonist
[2] = biological target: T1, 5-hydroxytryptamine receptor 2A (Rattus norvegicus, UniProt P14842); test: Displacement of [3H]ketanserin from 5HT2A receptor in Sprague-Dawley rat brain by liquid scintillation spectroscopy
T1 sequence (P14842 whole entry): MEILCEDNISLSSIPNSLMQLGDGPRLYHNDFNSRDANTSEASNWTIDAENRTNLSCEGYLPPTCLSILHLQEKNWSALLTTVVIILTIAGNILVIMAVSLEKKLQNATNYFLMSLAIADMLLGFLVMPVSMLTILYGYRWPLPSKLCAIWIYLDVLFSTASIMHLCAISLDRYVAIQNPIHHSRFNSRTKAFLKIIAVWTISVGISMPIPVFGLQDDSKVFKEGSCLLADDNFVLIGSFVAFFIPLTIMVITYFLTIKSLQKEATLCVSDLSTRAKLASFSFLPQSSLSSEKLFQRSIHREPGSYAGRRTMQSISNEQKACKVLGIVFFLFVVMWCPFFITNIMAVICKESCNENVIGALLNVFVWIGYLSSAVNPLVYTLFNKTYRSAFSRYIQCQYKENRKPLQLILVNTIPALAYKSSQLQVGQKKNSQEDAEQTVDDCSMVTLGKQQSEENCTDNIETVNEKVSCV

[3] = biological target: 5-hydroxytryptamine receptor 2A (Rattus norvegicus) (UniProt P14842); test: Agonist activity at Sprague-Dawley rat 5HT2A receptor by drug discrimination assay; type: functional; conditions: filed as agonist
[4] = biological target: T1, 5-hydroxytryptamine receptor 2A; test: Displacement of [3H]MDL100907 from 5HT2A receptor in Sprague-Dawley rat brain by liquid scintillation spectroscopy
Method in brief: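 Frontal cortex from male Sprague-Dawley rat brains, washed in 50 mM Tris-HCl pH 7.4 and resuspended in buffer with 0.5 mM Na2EDTA, 10.0 μM pargyline, 5.7 mM CaCl2 and 0.1% ascorbate. Cinanserin (10 μM) defined nonspecific binding. Bound label was collected by GF/C filtration and counted. Values from ≥3 experiments, each in triplicate.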

Chain of 5-hydroxytryptamine receptor 2A (Rattus norvegicus) (P14842 whole entry): as above

| SMILES | Efficacy [1] | pKi [2] | Efficacy [3] | pKi [4] |
| --- | --- | --- | --- | --- |
| Cc1nc2sccn2c(=O)c1CCN1CCC(=C(c2ccc(F)cc2)c2ccc(F)cc2)CC1 | Antagonist | – | – | – |
| CSc1cc(CC(C)N)c(SC)cc1C (racemic) | Antagonist | 6.75 | – | – |
| CC(N)Cc1c2ccoc2c(Br)c2ccoc12 (racemic) | – | – | Agonist | – |
| COc1cc(CCN)cc(OC)c1OC | – | – | Agonist | – |
| NCCc1c2c(c(Br)c3c1OCC3)OCC2 | – | – | Agonist | – |
| CN(C)CCc1c[nH]c2ccsc12 | Antagonist | – | – | 5.34 |
| CC(N)Cc1cc(F)c(Br)cc1F (racemic) | Antagonist | – | – | 5.60 |
| COc1cc(CC(C)N)c(OC)cc1Br (racemic) | – | – | Agonist | – |
| CC(N)Cc1c2c(c(Br)c3c1OCC3)OCC2 (racemic) | – | – | Agonist | – |
| COc1cc(CC(C)N)c(OC)cc1I (racemic) | – | 7.72 | Agonist | – |
| CCc1cc(OC)c(CC(C)N)cc1OC (racemic) | – | – | Agonist | – |
| COc1cc(C(F)(F)F)c(OC)cc1CC(C)N (racemic) | – | 7.48 | Agonist | – |
| COc1cc2c(cc1Br)OCCC(N)C2 (racemic) | – | 6.37 | – | – |
| CC(N)Cc1c2ccccc2c(Br)c2ccccc12 (racemic) | Antagonist | – | – | 6.50 |
| CN(C)CCc1c[nH]c2ccccc12 | – | – | Agonist | 5.79 |
| COc1cc(CCN)cc(OC)c1OCCc1ccccc1 | Antagonist | 7.23 | – | – |
| CN(C)CCc1c[nH]c2cccc(O)c12 [PSILOCIN] | – | – | Agonist | 6.49 |
| CSc1c2c(c(CC(C)N)c3c1OCC3)CCO2 (racemic) | – | – | – | 6.32 |
| NCCc1c2c(cc3c1OCC3)OCC2 | – | – | Agonist | – |
| COc1cc(C)cc(OC)c1CC(C)N (racemic) | – | 6.45 | Agonist | – |
| CN(C)CCc1c[nH]c2sccc12 | Antagonist | – | – | 5.43 |
| COc1cc(CC(C)N)c(OC)cc1C (racemic) [DOM] | – | 7.00 | – | – |
